Measured values from ChEMBL document CHEMBL1914430, “Synthesis of some new 1,3,5-trisubstituted pyrazolines bearing benzene sulfonamide as anticancer and anti-inflammatory agents” (Bioorg Med Chem Lett, 2011).

Legend:
Type in all cases: functional
[1] = tested on: TK-10; experiment: Anticancer activity against human TK10 cells after 48 hrs; conditions: TK-10, 48 h
Summary of the method: (§1)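 NCI ~60 human tumour cell line panel with a 48 h incubation. GI50 is the concentration giving a 50% fall in net growth, TGI gives total growth inhibition, and LC50 gives a net 50% loss of initial cells. An effect not reached or exceeded is reported as greater or less than the highest or lowest concentration tested.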

[2] = tested on: CCRF-CEM; experiment: Anticancer activity against human CCRF-CEM cells after 48 hrs
Summary of the method: (§2)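 NCI Drug Evaluation Branch 60-cell-line screen across leukemia, melanoma, lung, colon, CNS, ovarian, renal, prostate and breast panels. The incubation period is 48 h. Parameters are derived from dose–response data: GI50 is the concentration giving 50% decrease in net growth, TGI is total growth inhibition, and LC50 is net 50% loss of initial cells. Values beyond the tested range are reported as greater or less than the maximum or minimum concentration.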

[3] = tested on: SK-MEL-2; experiment: Anticancer activity against human SK-MEL-2 cells after 48 hrs; conditions: SK-MEL-2, 48 h
Summary of the method: (§3)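 NCI 60-line panel protocol with a 48 h incubation. Per line: GI50 = concentration giving 50% decrease in net cell growth; TGI = total growth inhibition; LC50 = net 50% loss of initial cells. When the level was not reached or was exceeded, the value is given as greater or less than the highest or lowest concentration tested.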

[4] = tested on: SK-MEL-5; experiment: Anticancer activity against human SK-MEL-5 cells after 48 hrs; conditions: SK-MEL-5, 48 h; summary of the method: as §3
[5] = tested on: UO-31; experiment: Anticancer activity against human UO31 cells after 48 hrs; conditions: UO-31, 48 h, read-out: LC50 (the source's name); summary of the method: as §1
[6] = tested on: U-251; experiment: Anticancer activity against human U251 cells after 48 hrs; conditions: U-251, 48 h; summary of the method: as §1
[7] = tested on: NCI-H460; experiment: Anticancer activity against human NCI-H460 cells after 48 hrs; conditions: NCI-H460, 48 h; summary of the method: as §3
[8] = tested on: RPMI-8226; experiment: Anticancer activity against human RPMI8226 cells after 48 hrs; conditions: RPMI-8226, 48 h; summary of the method: as §3
[9] = tested on: COLO 205; experiment: Anticancer activity against human COLO205 cells after 48 hrs; conditions: COLO 205, 48 h; summary of the method: as §2
[10] = tested on: PC-3; experiment: Anticancer activity against human PC3 cells after 48 hrs; conditions: PC-3, 48 h; summary of the method: as §3
[11] = tested on: A549; experiment: Anticancer activity against human A549 cells after 48 hrs; conditions: A549, 48 h; summary of the method: as §2
[12] = tested on: HCT-116; experiment: Anticancer activity against human HCT116 cells after 48 hrs; conditions: HCT-116, 48 h; summary of the method: as §2
[13] = tested on: EKVX; experiment: Anticancer activity against human EKVX cells after 48 hrs; summary of the method: as §2
[14] = tested on: KM12; experiment: Anticancer activity against human KM12 cells after 48 hrs; conditions: KM12, 48 h; summary of the method: as §2
[15] = tested on: A498; experiment: Anticancer activity against human A498 cells after 48 hrs; conditions: A498, 48 h; summary of the method: as §2
[16] = tested on: ACHN; experiment: Anticancer activity against human ACHN cells after 48 hrs; summary of the method: as §2
[17] = tested on: Rattus norvegicus; experiment: Antiinflammatory activity in Wistar rat assessed as inhibition of carrageenan-induced hind paw edema at 20 mg/kg, po administered 30 mins before carrageenan challenge measured after 3 hrs by plethysmometer
Summary of the method: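 Wistar rats of either sex, 150–175 g, fasted 16 h, n = 6 per group. Compound given orally at 20 mg/kg as a suspension in 1% CMC in water (10 mL/kg); controls got vehicle only. After 30 min, 0.1 mL of 1% carrageenan in saline was injected subplantar into the left hind paw. Paw volume was measured by plethysmometer at 0, 3 and 5 h. Inhibition = (1 − Vt/Vc) × 100, reported as mean ± SEM.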

[18] = tested on: SF-295; experiment: Anticancer activity against human SF295 cells after 48 hrs; conditions: SF-295, 48 h; summary of the method: as §3
[19] = tested on: NCI-H522; experiment: Anticancer activity against human NCI-H522 cells after 48 hrs; conditions: NCI-H522, 48 h; summary of the method: as §3
[20] = tested on: MDA-MB-231; experiment: Anticancer activity against human MDA-MB-231 cells after 48 hrs; conditions: MDA-MB-231, 48 h; summary of the method: as §2
[21] = tested on: HOP-62; experiment: Anticancer activity against human HOP62 cells after 48 hrs; conditions: HOP-62, 48 h; summary of the method: as §2
[22] = tested on: 786-0; experiment: Anticancer activity against human 786-0 cells after 48 hrs; conditions: 786-0, 48 h; summary of the method: as §2
[23] = tested on: Malme-3M; experiment: Anticancer activity against human MALME-3M cells after 48 hrs; summary of the method: as §2
[24] = tested on: HOP-92; experiment: Anticancer activity against human HOP92 cells after 48 hrs; conditions: HOP-92, 48 h; summary of the method: as §2
[25] = tested on: UACC-257; experiment: Anticancer activity against human UACC257 cells after 48 hrs; conditions: UACC-257, 48 h; summary of the method: as §1
[26] = tested on: OVCAR-8; experiment: Anticancer activity against human OVCAR8 cells after 48 hrs; conditions: OVCAR-8, 48 h; summary of the method: as §3
[27] = tested on: SN12C; experiment: Anticancer activity against human SN12C cells after 48 hrs; summary of the method: as §3
[28] = tested on: HCT-15; experiment: Anticancer activity against human HCT15 cells after 48 hrs; conditions: HCT-15, 48 h; summary of the method: as §2
[29] = tested on: CAKI-1; experiment: Anticancer activity against human Caki1 cells after 48 hrs; conditions: CAKI-1, 48 h; summary of the method: as §2
[30] = read-out: LC50 (the source's name)

`Cc1cc(O)c(C2=NN(c3ccc(S(N)(=O)=O)cc3)C(c3ccccc3O)C2)cc1Cl` (stereo not drawn) was tested, and the GI50 [1] was 3.3 µM, the LC50 [1] was 27.2 µM and the TGI [1] was 6.85 µM. The GI50 [2] was 4.17 µM, the LC50 (concentration causing net 50% loss of initial cells) [2] was over 100 µM and the TGI [2] was over 100 µM. The GI50 [3] was 11 µM, the LC50 [3] was 67 µM and the TGI [3] was 27.2 µM. It also gave a GI50 [4] of 5.69 µM, an LC50 [4] of 42.7 µM and a TGI [4] of 18.2 µM. It also gave a CC50 [5] of 38.5 µM, a GI50 [6] of 2.78 µM and a TGI [6] of 7.76 µM. It also gave a CC50 [6, 30] of 26.9 µM, a GI50 [7] of 2.06 µM and an LC50 (50% lethal concentration) [7] of 9.4 µM. It also gave a TGI [7] of 4.48 µM, a GI50 [8] of 2.39 µM and an LC50 (concentration for net 50% loss of initial cells) [8] of over 100 µM. The TGI [8] was 15 µM, the GI50 [9] was 1.95 µM and the LC50 (concentration giving net 50% loss of initial cells) [9] was 6.43 µM. The TGI [9] was 3.54 µM, the GI50 [10] was 1.33 µM and the TGI [10] was 3.52 µM. It also gave a CC50 [10, 30] of 9.33 µM, a GI50 [11] of 3.69 µM and an LC50 (net 50% loss of initial cells) [11] of 60.5 µM. The TGI [11] was 15.5 µM, the GI50 [12] was 1.66 µM and the TGI [12] was 3.02 µM. The CC50 [12, 30] was 5.5 µM, the GI50 [13] was 1.99 µM and the TGI [13] was 7.16 µM. For the same compound, the CC50 [13, 30] was 39.7 µM, the GI50 [14] was 1.78 µM and the LC50 (concentration causing net 50% loss of initial cells) [14] was 6.82 µM. For the same compound, the TGI [14] was 3.48 µM, the GI50 [15] was 2.79 µM and the TGI [15] was 14.5 µM. The CC50 [15, 30] was 46.9 µM, the GI50 [16] was 3.13 µM and the TGI [16] was 11.2 µM. It also gave a CC50 [16, 30] of 33.4 µM, an inhibition in vivo at 20 mg/kg [17] of 73.6% and a GI50 [18] of 1.66 µM. For the same compound, the LC50 (concentration giving net 50% loss of initial cells) [18] was 8.09 µM, the TGI [18] was 3.67 µM and the GI50 [19] was 2.15 µM. It also gave an LC50 (concentration killing 50% of initial cells) [19] of 28 µM, a TGI [19] of 6.28 µM and a GI50 [20] of 2.3 µM. The TGI [20] was 6.69 µM, the CC50 [20, 30] was 29.5 µM and the GI50 [21] was 1.93 µM. For the same compound, the LC50 (concentration for 50% net loss of initial cells) [21] was 11.7 µM, the TGI [21] was 4.5 µM and the GI50 [22] was 2.23 µM. The TGI [22] was 4.21 µM, the CC50 [22, 30] was 7.94 µM and the GI50 [23] was 2.72 µM. For the same compound, the TGI [23] was 7.34 µM, the CC50 [23, 30] was 59.2 µM and the GI50 [24] was 1.46 µM. It also gave a TGI [24] of 6.51 µM, a CC50 [24, 30] of 37.8 µM and a GI50 [25] of 6.92 µM. For the same compound, the LC50 [25] was 59 µM, the TGI [25] was 22.1 µM and the GI50 [26] was 3.89 µM. The TGI [26] was 16.5 µM, the CC50 [26, 30] was 91.8 µM and the GI50 [27] was 4.08 µM. The LC50 [27] was 43.1 µM, the TGI [27] was 15.3 µM and the GI50 [28] was 3.64 µM. For the same compound, the TGI [28] was 13.4 µM, the CC50 [28, 30] was 44.7 µM and the GI50 [29] was 1.56 µM. It also gave an LC50 (concentration giving 50% net loss of initial cells) [29] of 16.6 µM and a TGI [29] of 4.44 µM.
